This is an account of results in paper PMC4719142 (ACS Chemical Biology, 2015).

Assay [1] deals with L363 cells. The assay can be described thus: Cell viability. Format: cell-based, Human. Conditions: L363, 72 h treatment, four replicates ± SEM. In a few lines: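 MTS viability run in quadruplicate at the stated times and doses. Lines were grown in RPMI-1640 with 2 mM L-glutamine, 10% FBS and penicillin/streptomycin at 37 °C, 5% CO2. MTS reagent was added directly for 90 min at 37 °C. Formazan absorbance was read at 500 nm. Viability was normalised to DMSO-treated wells.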

Assay [2] has as its system several other cell lines. The settings on record: literature values across several other cell lines ref 33, 34; cited from earlier work.

One may read the IC50 as the point on the concentration scale where inhibition reaches its midpoint.

Turning to `CN(C)c1ccc(Nc2c3ccc(NC(=O)CCN4CCCC4)cc3nc3cc(NC(=O)CCN4CCCC4)ccc23)cc1` [BRACO-19], the IC50 was 15.3 ± 4.3 µM in assay [1] and 1 to 13 µM in assay [2].
